From ChEMBL document CHEMBL4024771, “Optimization of Orally Bioavailable Enhancer of Zeste Homolog 2 (EZH2) Inhibitors Using Ligand and Property-Based Design Strategies: Identification of Development Candidate …” (J Med Chem, 2018)
pIC50, pKi: −log10 of the molar value. Converted amounts (≈) assume the structure as drawn.

Assays:
[1] = Kinetic solubility of the compound; type: physicochemical; conditions: for solubility kinetic: read-out: Kinetic_solubility
[2] = Lipophilicity, log D of the compound at pH 7.4; conditions: buffer
[3] = Passive permeability in MDCK cells at 2 uM after 90 mins by LC-MS/MS analysis; type: ADME, cell-based, Canis lupus familiaris; conditions: dog; for permeability: mdck, 2 µM; for Papp at […], 2 µM: MDCK, read-out: permeability
How it was run: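 Low-efflux MDCK cells (MDCK-LE) on 96-well inserts, used on day 4. Monodirectional transport of 2 μM drug in transport buffer with 0.1% DMSO at 37 °C. Donor and receiver sampled at 0 and 90 min for LC−MS/MS. Donor pH 6.5 and 7.4, receiver pH 7.4.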

[4] = molecular target: Histone-lysine N-methyltransferase EZH2 (Homo sapiens, UniProt Q15910); assay: Inhibition of EZH2 in human KARPAS422 cells assessed as reduction in H3K27me3 level after 72 hrs by ELISA
Histone-lysine N-methyltransferase EZH2 (Homo sapiens, UniProt Q15910), sequence (Q15910 whole entry): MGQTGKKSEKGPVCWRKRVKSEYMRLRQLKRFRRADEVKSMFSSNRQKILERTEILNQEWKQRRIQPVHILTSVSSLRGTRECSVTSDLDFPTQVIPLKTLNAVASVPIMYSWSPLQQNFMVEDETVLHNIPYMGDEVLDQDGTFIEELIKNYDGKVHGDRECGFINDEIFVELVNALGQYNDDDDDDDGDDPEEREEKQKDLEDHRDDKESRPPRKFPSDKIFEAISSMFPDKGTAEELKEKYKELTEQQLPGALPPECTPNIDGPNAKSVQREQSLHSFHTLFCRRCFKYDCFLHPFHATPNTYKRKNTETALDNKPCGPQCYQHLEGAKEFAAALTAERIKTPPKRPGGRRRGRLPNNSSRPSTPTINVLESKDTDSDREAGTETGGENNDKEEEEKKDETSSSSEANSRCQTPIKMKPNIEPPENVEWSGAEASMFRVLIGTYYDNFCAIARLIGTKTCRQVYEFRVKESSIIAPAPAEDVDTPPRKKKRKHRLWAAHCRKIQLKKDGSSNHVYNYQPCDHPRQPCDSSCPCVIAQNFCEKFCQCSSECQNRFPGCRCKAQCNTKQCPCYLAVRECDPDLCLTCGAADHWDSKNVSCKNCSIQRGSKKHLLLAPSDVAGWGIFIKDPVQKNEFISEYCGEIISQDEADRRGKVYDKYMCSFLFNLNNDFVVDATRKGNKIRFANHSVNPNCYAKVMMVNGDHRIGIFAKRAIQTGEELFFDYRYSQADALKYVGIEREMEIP

KARPAS-422 = assay: Antiproliferative activity against human KARPAS422 cells after 72 hrs by resazurin assay; type: functional, cell-based
[5] = molecular target: Histone-lysine N-methyltransferase EZH2 (Homo sapiens, UniProt Q15910, Y641N); assay: Inhibition of EZH2 Y641N mutant (unknown origin) using oligonucleosomes as substrate after 60 mins in presence of [3H]SAM by scintillation counting analysis
Histone-lysine N-methyltransferase EZH2 (Homo sapiens, UniProt Q15910, Y641N), sequence (Q15910 whole entry Y641N): as the sequence (Q15910 whole entry) above, with Y641N counted along it

Liver = assay: (§1) Intrinsic clearance in human liver microsomes assessed per mg protein at 1 uM preincubated for 10 mins followed by NADPH addition measured after 45 mins by LC-MS/MS analysis; type: ADME, microsome; conditions: microsomes, 0.75 h, 1 µM
How it was run: (§2)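 Test compound (1 μM) with pooled liver microsomes (0.8 mg/mL protein) in 100 mM potassium phosphate pH 7.4, 10 min preincubation, started with 2 mM NADPH, 45 min at 37 °C, in triplicate. Samples quenched with cold methanol containing buspirone internal standard, analysed by LC−MS/MS. CLint derived from t1/2 of parent loss (log-linear slope).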

[6] = Thermodynamic solubility in water at 25 degC using crystalline form; type: physicochemical; conditions: read-out: Therm_solubility
[7] = as §1; type: ADME, microsome; conditions: liver microsomes, read-out: CLH; how it was run: as §2
[8] = Clearance in human hepatocytes assessed per million cells; type: ADME, cell-based, Hepatocyte; conditions: read-out: CLH

SMILES | Kinetic_solubility [1] [µM] | logD ([2]; pH 7.4) | permeability [3] [nm/s] | pIC50 [4] | pIC50 (KARPAS-422; karpas-422) | pKi [5] | microsomal CLint (Liver) [µL/min/mg] | solubility kinetic [1] [µM] | logD ([2]; pH 7.4, logD) | Papp at […], 2 µM [3] [nm/s] | solubility thermodynamic [6] [mg/mL] | pIC50 (KARPAS-422; Homo sapiens, KARPAS-422, 72 h) | microsomal CLint at 1 µM [7] [µL/min/mg] | hepatocyte CLint [8] [µL/min/1e6 cells]
CCOC(c1cc(Cl)c2c(c1Cl)C(=O)N(Cc1c(C)cc(C)[nH]c1=O)CC2)C1CS(=O)(=O)C1 (single isomer, unassigned) | 446 | 2.3 | 77 | 5.22 | 5.26 | 6.34 | 45.7 | – | – | – | – | – | – | –
CCC(O)c1cc(Cl)c2c(c1Cl)C(=O)N(Cc1c(C)cc(C)[nH]c1=O)CC2 (single isomer, unassigned; (+)) | 59 | – | – | 5.98 | 6.15 | 6.89 | 18 | – | 3.1 | 150 | – | – | – | –
CCC(OC)c1cc(Cl)c2c(c1Cl)C(=O)N(Cc1c(C)cc(C)[nH]c1=O)CC2 (single isomer, unassigned; (+)) | 33 | – | – | 7.14 | 6.74 | 8.05 | 105 | – | – | 182 | – | – | – | –
Cc1cc(C)c(CN2CCc3c(Cl)cc([C@H](C)CO)c(Cl)c3C2=O)c(=O)[nH]1 | – | – | – | 6.89 | – | 7.77 | – | 131 (≈ 53.6 µg/mL) | 2.6 | 124 | 0.034 (≈ 83.1 µM) | 6.73 | 15.8 | –
Cc1cc(C)c(CN2CCc3c(Cl)cc(C(CO)c4ccon4)c(Cl)c3C2=O)c(=O)[nH]1 (single isomer, unassigned; (+)) | – | – | – | – | 6.91 | – | 21.2 | 596 (≈ 276 µg/mL) | 2 | 58 | – | – | – | –
COC(c1cc(Cl)c2c(c1Cl)C(=O)N(Cc1c(C)cc(C)[nH]c1=O)CC2)C1CCOC1 (single isomer, unassigned; (-)10c) | 457 | – | 154 | 6.31 | 6.39 | 7.52 | 93.3 | – | – | – | – | – | – | –
COC(c1cc(Cl)c2c(c1Cl)C(=O)N(Cc1c(C)cc(C)[nH]c1=O)CC2)C1CCOC1 (single isomer, unassigned; (+)) | 439 | – | 187 | 7.33 | 7.30 | 8.72 | 128 | – | – | – | – | – | – | –
COC(C)c1cc(Cl)c2c(c1Cl)C(=O)N(Cc1c(C)cc(C)[nH]c1=O)CC2 (stereo in doubt; (-)9a) | 55.3 | – | – | – | 6.55 | – | 158 | – | 3.3 | 260 | – | – | – | –
CCC(CO)c1cc(Cl)c2c(c1Cl)C(=O)N(Cc1c(C)cc(C)[nH]c1=O)CC2 (single isomer, unassigned; (+)) | 324 | – | – | 6.86 | 6.91 | 8.34 | 66.3 | – | 2.8 | 109 | – | – | – | –
CCC(O)c1cc(Cl)c2c(c1Cl)C(=O)N(Cc1c(C)cc(C)[nH]c1=O)CC2 (stereo in doubt; (-)-3b) | – | – | 157 | 5.27 | 5.45 | 6.38 | 8 | 56 (≈ 22.9 µg/mL) | – | – | – | – | – | –
Cc1cc(C)c(CN2CCc3c(Cl)cc(-c4c(C)noc4C)c(Cl)c3C2=O)c(=O)[nH]1 | – | – | – | 7.77 | – | 8.94 | – | 93 to 95 (≈ 41.5 to 42.4 µg/mL) | – | 157 | 0.002 (≈ 4.48 µM) | 7.64 | 107 to 169 | 75

The remaining lines, values ahead:

Kinetic_solubility [1] [µM] | logD ([2]; pH 7.4) | permeability [3] [nm/s] | pIC50 [4] | pIC50 (KARPAS-422; karpas-422) | pKi [5] | microsomal CLint (Liver) [µL/min/mg] | solubility kinetic [1] [µM] | logD ([2]; pH 7.4, logD) | Papp at […], 2 µM [3] [nm/s] | solubility thermodynamic [6] [mg/mL] | pIC50 (KARPAS-422; Homo sapiens, KARPAS-422, 72 h) | microsomal CLint at 1 µM [7] [µL/min/mg] | hepatocyte CLint [8] [µL/min/1e6 cells] | SMILES
– | – | – | – | 7.66 | – | 92.6 | 532 (≈ 277 µg/mL) | 2.9 | 115 | – | – | – | – | COC(c1cc(Cl)c2c(c1Cl)C(=O)N(Cc1c(C)cc(C)[nH]c1=O)CC2)C1CCN(C(C)=O)CC1 (single isomer, unassigned; (+))
439 | – | 72 | 7.80 | 7.62 | 9.72 | 66.9 | – | – | – | – | – | – | – | COc1cc(C)[nH]c(=O)c1CN1CCc2c(Cl)cc(C(OC)C3CCOC3)c(Cl)c2C1=O (stereo in doubt; 22b)
– | – | – | 7.21 | 7.47 | 8.54 | 124 | 453 (≈ 233 µg/mL) | 2.4 | 120 | – | – | – | – | CCOC(c1cc(Cl)c2c(c1Cl)C(=O)N(Cc1c(C)cc(C)[nH]c1=O)CC2)C1CS(=O)(=O)C1 (single isomer, unassigned; (+))
508 | – | – | 7.82 | 7.77 | 9.42 | 25.9 | – | 2.1 | 25 | – | – | – | – | Cc1cc(C)c(CN2CCc3c(Cl)cc(C(CO)C4CCOC4)c(Cl)c3C2=O)c(=O)[nH]1 (stereo in doubt; (-)-6b)
– | – | – | 8.10 | 8.05 | 9.15 | 207 | 486 (≈ 234 µg/mL) | 2.3 | 57 | – | – | – | – | COc1cc(C)[nH]c(=O)c1CN1CCc2c(Cl)cc(C(OC)C3(C)COC3)c(Cl)c2C1=O (single isomer, unassigned; (+))
– | – | – | 7.89 | 7.68 | 9.60 | 42 | 508 (≈ 273 µg/mL) | 2.2 | 73 | – | – | – | – | COC(c1cc(Cl)c2c(c1Cl)C(=O)N(Cc1c(C)cc(C)[nH]c1=O)CC2)C1CCN(C(=O)CO)CC1 (stereo in doubt; (+)-16a)
– | – | – | 8.05 | 7.72 | 10.00 | 129 | 57.5 (≈ 27.6 µg/mL) | 3.4 | 133 | – | – | – | – | COC(c1cc(Cl)c2c(c1Cl)C(=O)N(Cc1c(C)cc(C)[nH]c1=O)CC2)C1CCOCC1 (single isomer, unassigned; (+))
– | – | – | 7.80 | 7.60 | 9.19 | 72.7 | 523 (≈ 280 µg/mL) | 2.7 | 70 | – | – | – | – | COC(c1cc(Cl)c2c(c1Cl)C(=O)N(Cc1c(C)cc(C)[nH]c1=O)CC2)C1CCN(C2COC2)CC1 (single isomer, unassigned; (+))
436 | – | – | 8.15 | 7.60 | 9.22 | 108 | – | 3 | 171 | – | – | – | – | COC(c1cc(Cl)c2c(c1Cl)C(=O)N(Cc1c(C)cc(C)[nH]c1=O)CC2)C1CCOC1 (single isomer, unassigned; (+)-10a)
– | – | – | – | 7.62 | – | 40 | 373 (≈ 197 µg/mL) | 2.2 | 63 | – | – | – | – | COC(c1cc(Cl)c2c(c1Cl)C(=O)N(Cc1c(C)cc(C)[nH]c1=O)CC2)C1CCS(=O)(=O)CC1 (stereo in doubt; (+)-18a)
– | – | – | 8.05 | 7.96 | > 10.00 | < 10.2 | 639 (≈ 315 µg/mL) | 1.4 | 27 | – | – | – | – | COC(c1cc(Cl)c2c(c1Cl)C(=O)N(Cc1c(C)cc(C)[nH]c1=O)CC2)C1CCN(C)CC1 (single isomer, unassigned; (+))
540 | – | – | 7.96 | 7.96 | 9.82 | 41.5 | – | 2.3 | 29 | – | – | – | – | Cc1cc(C)c(CN2CCc3c(Cl)cc(C(CO)C4CCOCC4)c(Cl)c3C2=O)c(=O)[nH]1 (single isomer, unassigned; (-))
– | – | – | 8.40 | 8.05 | > 10.00 | 60 | 433 (≈ 208 µg/mL) | 2.5 | 72 | – | – | – | – | COc1cc(C)[nH]c(=O)c1CN1CCc2c(Cl)cc(C(OC)C3CCOC3)c(Cl)c2C1=O (single isomer, unassigned; (+))
– | – | – | – | 8.00 | – | 25.6 | 480 (≈ 265 µg/mL) | 1.7 | 15 | – | – | – | – | COc1cc(C)[nH]c(=O)c1CN1CCc2c(Cl)cc(C(OC)C3CCN(C(=O)CO)CC3)c(Cl)c2C1=O (single isomer, unassigned; (+))
